Screening data as filed in PubChem.
Sampled rows, rich in hits. Any-hit rate of the full collection: about 2.5%.
SENP8 block-1 – human SENP8 protease inhibitors, primary screen, biochemical, fluorescence, Nedd8 protein substrate, uHTS | Sentrin-specific protease 8 (Homo sapiens), Q96LD8 | recombinant SENP8 | inhibition, % at 20 µM | 0.64% of 360,000 active; in the data active means inhibition mostly above about 40%, no sharp cut-off; inactive means mostly below about 27%
SENP1 FRET inh – human SENP1 catalytic domain inhibitors, primary screen, biochemical, FRET, uHTS; Sentrin-specific protease 1 (Homo sapiens), Q9P0U3; 0.21% of 360,000 active; recombinant SENP1 catalytic domain, CyPet-SUMO1-YPet FRET cleavage; inhibition, % at 10 µM;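 active means inhibition at least 30% at 10 µM, raw YFP signal under a set limit, fluorescence ratio 0.5 to 1.5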
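Material – human SENP1 catalytic domain · Input – SENP1 enzyme, 20 pM final · Compound dosing – single concentration of 10 µM compound, 0.5% DMSO final · Timing – enzyme reaction for 50 min at room temperature, dark · Measured by – FRET fluorescence in CFP and YFP emission channels · Control set – no-enzyme wells low, DMSO-plus-enzyme wells high control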
SENP6 inh – SENP6 protease inhibitors, primary screen, biochemical, luminescence, uHTS; Sentrin-specific protease 6 (Homo sapiens), Q9GZR1; AID 2599, 2010; inhibition, % at 10 µM; 1.8% of 330,000 active; Recombinant SENP6 catalytic domain, aminoluciferin luminescence;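 active means inhibition above about 50% at the single tested dose, limit read from the data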
Target sequence (Q9GZR1 628-1112 limits assumed): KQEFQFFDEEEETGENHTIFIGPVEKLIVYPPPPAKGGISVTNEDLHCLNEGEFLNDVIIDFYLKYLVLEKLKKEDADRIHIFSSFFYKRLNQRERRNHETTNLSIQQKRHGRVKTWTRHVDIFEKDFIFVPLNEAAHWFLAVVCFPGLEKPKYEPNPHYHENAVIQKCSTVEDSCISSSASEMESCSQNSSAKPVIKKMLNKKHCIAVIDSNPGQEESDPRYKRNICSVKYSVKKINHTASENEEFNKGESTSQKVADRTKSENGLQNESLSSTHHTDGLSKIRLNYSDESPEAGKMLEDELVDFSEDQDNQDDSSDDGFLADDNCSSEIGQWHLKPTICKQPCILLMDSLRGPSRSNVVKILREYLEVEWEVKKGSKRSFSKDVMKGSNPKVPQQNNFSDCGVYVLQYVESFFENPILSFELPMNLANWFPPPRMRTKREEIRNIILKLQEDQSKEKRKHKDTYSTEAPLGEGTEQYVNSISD
SENP8 block-2 – SENP8 protease inhibitors, primary screen, biochemical, luminescence; inhibition, % at 10 µM; purified SENP8, Z-RLRGG-aminoluciferin cleavage; 1.2% of 330,000 active; AID 2540, 2010; Sentrin-specific protease 8 (Homo sapiens), Q96LD8; in the data active means inhibition above about 50%
SENP7 block – SENP7 protease inhibitors, primary screen, biochemical, luminescence, uHTS; 1.5% of 330,000 active; inhibition, % at 5 µM; recombinant SENP7, Z-RLRGG-aminoluciferin luminescence, 40 min; AID 434973, 2010; Sentrin-specific protease 7 (Homo sapiens), Q9BQF6;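 active means inhibition above about 50% at the single test dose, limit read from the data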
SENP8 conf-1 – SENP8 protease inhibitors, retest, confirmation, biochemical, luminescence, single concentration; shares compounds with SENP7 block; Recombinant SENP8, Z-RLRGG-aminoluciferin luminescence, 60 min; inhibition, % at 12.5 µM; 40% of 6,200 active; AID 488912, 2010;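 active means mean inhibition across replicates above about 50%, limit read from the data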
SENP6 conf – SENP6 protease inhibitors, confirmation, biochemical, luminescence, single concentration; shares compounds with SENP7 block; recombinant SENP6, Z-RLRGG-aminoluciferin luminescence; inhibition, % at 12.5 µM; 58% of 6,200 active
SENP7 confirm – SENP7 protease inhibitors, retest, confirmation, biochemical, luminescence, single concentration. shares compounds with SENP7 block. recombinant SENP7, Z-RLRGG-aminoluciferin luminescence, 40 min. inhibition, % at 12.5 µM. 69% of 6,200 active
Casp3 SENP sel – caspase-3 protease inhibitors, confirmation, selectivity assay for SENP inhibitor project, biochemical, single concentration | shares compounds with SENP7 block | purified caspase-3, Z-DEVD-aminoluciferin luminescence, 60 min | inhibition, % at 12.5 µM | 60% of 6,200 active | AID 488918, 2010;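 active means mean inhibition above about 50%, limit read from the data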
Target sequence (P42574 28-227 limits assumed): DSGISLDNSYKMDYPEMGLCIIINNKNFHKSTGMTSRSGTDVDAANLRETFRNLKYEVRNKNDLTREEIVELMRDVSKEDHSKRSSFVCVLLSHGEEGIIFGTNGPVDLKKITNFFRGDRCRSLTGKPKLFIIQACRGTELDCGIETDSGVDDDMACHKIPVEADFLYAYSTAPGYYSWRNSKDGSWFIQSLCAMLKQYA
SENP luc ctr – interferes with luciferase luminescence in SENP counter-screen; shares compounds with SENP7 block; Pre-incubated SENP8/Z-RLRGG-aminoluciferin, luciferase luminescence interference; inhibition, % at 12.5 µM; 39% of 6,200 active; AID 488919;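 active means mean inhibition above about 50% when retested at one dose, limit read from the data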
SENP8 conf-2 – human SENP8 protease inhibitors, confirmation, biochemical, Nedd8 protein substrate, single concentration. shares compounds with SENP8 block-1. purified SENP8, Nedd8-AMC/pro-Nedd8 cleavage fluorescence, 30 min. inhibition, % at 25 µM. 15% of 1,400 active. AID 624319, 2012; in the data active means inhibition mostly above about 39%, no sharp cut-off; inactive means mostly below about 34%
SENP1 conf – human SENP1 catalytic domain inhibitors, confirmation, biochemical, FRET endpoint, single concentration; recombinant SENP1, CyPet-SUMO1-YPet FRET cleavage; shares compounds with SENP1 FRET inh; inhibition, % at 10 µM; 34% of 520 active; in the data active means inhibition mostly above about 35%, no sharp cut-off; inactive means mostly below about 32%
SENP1 kinetic – human SENP1 catalytic domain inhibitors, confirmation, biochemical, kinetic FRET, single concentration; AID 651690, 2012; inhibition, % at 10 µM; recombinant SENP1, CyPet-SUMO1-YPet FRET kinetic cleavage; 26% of 520 active; shares compounds with SENP1 FRET inh; in the data active means inhibition mostly above about 32%, no sharp cut-off; inactive means mostly below about 29%
Of the large screens only hits and unclear results are named; the others gave an inactive call (follow-up assays come after a bar, where shown).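 How the source made its calls, unless noted: active means mean inhibition above about 50% in the one-dose retest (limit read from the data); inactive means the rest.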

Nc1nn(-c2ccccc2)c2ccc([N+](=O)[O-])cc12	SENP1 FRET inh 32, SENP6 inh 72, SENP8 block-2 54, SENP7 block 75 | SENP8 conf-1 75 | SENP6 conf 72 | SENP7 confirm 91 | Casp3 SENP sel 85 | SENP luc ctr 73 | SENP1 conf inactive | SENP1 kinetic inactive
CN1C(=O)/C(=C\c2ccc(OC(=O)c3ccco3)cc2)SC1=S	SENP1 FRET inh 44, SENP6 inh 74, SENP7 block 72 | SENP8 conf-1 inactive | SENP6 conf inactive | SENP7 confirm inactive | Casp3 SENP sel inactive | SENP luc ctr inactive | SENP1 conf inactive | SENP1 kinetic inactive
COCCn1c(SCC(=O)Nc2ccc(F)cc2)nc2c(c1=O)SCC2	none (no result: SENP6 inh, SENP8 block-2, SENP7 block)
Fc1cccc(-c2cc3nc4c(c(N5CCOCC5)n3n2)CCCC4)c1	none
COc1ccc(NC(=O)CN(c2ccc(F)cc2)S(=O)(=O)c2ccccc2)c(OC)c1	none
Cc1cc2cc(C#N)c(SCC(=O)Nc3nonc3C)nc2cc1C	SENP1 FRET inh 65, SENP6 inh 99 | SENP8 conf-1 inactive | SENP6 conf inactive | SENP7 confirm inactive | Casp3 SENP sel inactive | SENP luc ctr inactive | SENP1 conf inactive | SENP1 kinetic inactive
O=C(O)CCN1C(=O)/C(=C\c2ccncc2)SC1=S	none
CN1C(=O)/C(=C/c2ccc(OC(=O)c3ccco3)cc2)SC1=S	SENP1 FRET inh 46, SENP6 inh 73, SENP8 block-2 75, SENP7 block 79 | SENP8 conf-1 inactive | SENP6 conf inactive | SENP7 confirm inactive | Casp3 SENP sel inactive | SENP luc ctr inactive | SENP1 conf inactive | SENP1 kinetic inactive
Cc1nn(-c2ccccc2)c(Cl)c1/C=N/Nc1nc2ccccc2n1C	SENP1 FRET inh 33, SENP8 block-2 54, SENP7 block 65 | SENP8 conf-1 inactive | SENP6 conf inactive | SENP7 confirm 93 | Casp3 SENP sel 68 | SENP luc ctr inactive | SENP1 conf inactive | SENP1 kinetic inactive
COc1cccc(NC(=S)/C(=C(\[O-])c2ccc(OC(F)F)cc2)[n+]2ccccc2)c1	SENP8 block-1 61, SENP6 inh 53 | SENP8 conf-1 inactive | SENP6 conf inactive | SENP7 confirm inactive | Casp3 SENP sel inactive | SENP luc ctr inactive | SENP8 conf-2 70
O=C(Nc1ccc2c(c1)OCO2)C(=O)c1c[nH]c2ccccc12	SENP1 FRET inh 31, SENP7 block 81 | SENP8 conf-1 inactive | SENP6 conf inactive | SENP7 confirm 79 | Casp3 SENP sel 75 | SENP luc ctr inactive | SENP1 conf inactive | SENP1 kinetic 32
OCCNC(=S)Nc1ccc2nsnc2c1	SENP1 FRET inh 36, SENP6 inh 82, SENP8 block-2 61 | SENP8 conf-1 inactive | SENP6 conf inactive | SENP7 confirm inactive | Casp3 SENP sel inactive | SENP luc ctr inactive | SENP1 conf inactive | SENP1 kinetic inactive
COc1ccc([C@H]2CN(CCc3ccccc3)C(=O)[C@@H]2CC(=O)Nc2ccccc2)cc1	none (no result: SENP6 inh, SENP8 block-2, SENP7 block)
O=C(O)c1cccc(C(=O)O)c1	SENP8 block-1 45.0 | SENP8 conf-2 inactive
COc1ccc(-n2nc(C(=O)NCC(=O)NCc3cccc(F)c3)c3ccccc3c2=O)cc1Cl	none
CC1CCN(CCCN2C(=O)C3C(C(=O)Nc4ccc(Cl)cc4)C4C=CC3(O4)C2C(=O)NC2CCCCC2)CC1 (stereo not given)	none
O=[N+]([O-])c1ccc(C=Nc2ccc(Cl)c([N+](=O)[O-])c2)s1	SENP8 block-1 76, SENP6 inh 50 | SENP8 conf-1 inactive | SENP6 conf inactive | SENP7 confirm inactive | Casp3 SENP sel inactive | SENP luc ctr inactive | SENP8 conf-2 80
O=C(N/N=C/c1ccc(N2CCOCC2)cc1)c1cccs1	SENP1 FRET inh 32, SENP6 inh 74, SENP8 block-2 63, SENP7 block 76 | SENP8 conf-1 67 | SENP6 conf 69 | SENP7 confirm 92 | Casp3 SENP sel 90 | SENP luc ctr 70 | SENP1 conf inactive | SENP1 kinetic inactive
Brc1ccccc1/C=N/Nc1ccccn1	SENP1 FRET inh 44, SENP7 block 86 | SENP8 conf-1 inactive | SENP6 conf inactive | SENP7 confirm inactive | Casp3 SENP sel inactive | SENP luc ctr inactive | SENP1 conf inactive | SENP1 kinetic inactive
c1ccc(-c2n[nH]c(-c3ccccn3)n2)cc1	SENP8 block-1 41, SENP6 inh 61, SENP7 block 64 | SENP8 conf-1 51 | SENP6 conf 51 | SENP7 confirm 86 | Casp3 SENP sel 83 | SENP luc ctr 64 | SENP8 conf-2 inactive
O=C(Nc1nc(-c2ccco2)c(-c2ccco2)s1)c1cnccn1	none (no result: SENP8 block-1, SENP1 FRET inh)
CC1(NC(=O)CCc2nc3ccccc3c(=O)[nH]2)CCS(=O)(=O)C1 (stereo not given)	none
COc1ccc(C)cc1NC(=O)c1cc2c(s1)CCC2	none
Cc1[nH][nH]c(=O)c1C(c1c(C)[nH][nH]c1=O)c1cn(Cc2cccc3ccccc23)c2ccccc12	SENP8 block-1 86, SENP6 inh 57 | SENP8 conf-1 inactive | SENP6 conf inactive | SENP7 confirm inactive | Casp3 SENP sel inactive | SENP luc ctr inactive | SENP8 conf-2 85
Cc1noc(C)c1CSc1nc2ccccc2[nH]1	none
COc1ccc(CNc2nc3ccccc3n2C(C)C)c(O)c1	none
COc1ccc(NC(=O)CSCC(=O)Nc2sccc2C#N)cc1	none
COc1cc(/C=N/NS(=O)(=O)c2ccc(C)c([N+](=O)[O-])c2)ccc1O	none
Cc1ccc(N/C=C/C(=O)c2ccc(C)cc2)cc1	none
